ChEMBL document CHEMBL2434844, “Synthesis, antimicrobial, antioxidant activities of novel 6-aryl-5-cyano thiouracil derivatives” (Eur J Med Chem, 2013)
Values after ≈ are worked out from the molar mass of the structure shown. Active and inactive are the calls of the source. The calls are words filed in the database; no cut-off is given here.

Assays:
[1] = tested on: Bacillus cereus; assay: Antibacterial activity against Bacillus cereus ATCC 14579 after 24 hrs by microdilution technique; format: functional
In short: (§1)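 MIC by agar microdilution on Mueller-Hinton agar per NCCLS 1997. Bacteria subcultured overnight at 37 °C on MHA, Candida on SDA at 35 °C for 24-48 h, each passaged at least twice. Incubated 37 °C in humid chamber, read after 24 h.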

[2] = tested on: Staphylococcus aureus; assay: Antibacterial activity against Staphylococcus aureus ATCC 12600 at 10 mg/ml after 48 hrs by disc-diffusion method; format: functional; conditions: ATCC 12600, 48 h, read-out: DIZ
In short: (§2)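 Disc-diffusion reference: penicillin at 10 mg/mL on nutrient agar/Mueller-Hinton agar per Bauer method; inhibition zone diameter (mm) read after 48 h at 28 °C.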

[3] = tested on: Bacillus cereus; assay: Antibacterial activity against Bacillus cereus ATCC 14579 at 10 mg/ml after 48 hrs by disc-diffusion method; format: functional; conditions: ATCC 14579, 48 h, read-out: DIZ; in short: as §2
[4] = tested on: Escherichia coli; assay: Antibacterial activity against Escherichia coli ATCC 11775 at 10 mg/ml after 48 hrs by disc-diffusion method; format: functional; conditions: DSM 30083 = JCM 1649, 48 h, read-out: DIZ; in short: as §2
[5] = tested on: Staphylococcus aureus; assay: Antibacterial activity against Staphylococcus aureus ATCC 12600 after 24 hrs by microdilution technique; format: functional; in short: as §1
[6] = tested on: Candida albicans; assay: Antifungal activity against Candida albicans ATCC 26555 after 24 hrs by microdilution technique; format: functional; in short: as §1
[7] = tested on: Candida albicans; assay: Antifungal activity against Candida albicans ATCC 26555 at 10 mg/disc after 48 hrs by disc-diffusion method; format: functional
In short: (§3)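 Disc diffusion per Bauer method under NCCLS conditions on nutrient agar/Mueller-Hinton agar. Compound dissolved in sterile DMSO at 10 mg/mL, filtered 0.2 µm, stored frozen at -15 °C; 10 mg/disc in DMSO applied. DMSO control. Inhibition zone diameter measured in mm after 48 h incubation at 28 °C.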

[8] = tested on: Escherichia coli; assay: Antibacterial activity against Escherichia coli ATCC 11775 at 10 mg/disc after 48 hrs by disc-diffusion method; format: functional, DSM 30083 = JCM 1649; in short: as §3
[9] = tested on: Bacillus cereus; assay: Antibacterial activity against Bacillus cereus ATCC 14579 at 10 mg/disc after 48 hrs by disc-diffusion method; format: functional; in short: as §3
[10] = tested on: Escherichia coli; assay: Antibacterial activity against Escherichia coli ATCC 11775 after 24 hrs by microdilution technique; format: functional; in short: as §1
[11] = tested on: Staphylococcus aureus; assay: Antibacterial activity against Staphylococcus aureus ATCC 12600 at 10 mg/disc after 48 hrs by disc-diffusion method; format: functional; in short: as §3
[12] = tested on: Aspergillus flavus; assay: Antifungal activity against Aspergillus flavus ATCC 11495 after 24 hrs by microdilution technique; format: functional
[13] = tested on: Aspergillus flavus; assay: Antifungal activity against Aspergillus flavus ATCC 11495 at 10 mg/disc after 48 hrs by disc-diffusion method; format: functional; in short: as §3
[14] = tested on: Radical scavenging activity; assay: Antioxidant activity assessed as DPPH free radical scavenging activity after 20 mins by UV-visible spectrophotometric analysis; format: functional
In short: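 Kept in the dark at room temperature for 20 min, then absorbance read at 517 nm against DPPH blank, DMSO baseline. % scavenging = [(Ac−At)/Ac]×100; IC50 (µg/mL) from concentration plot; mean ± SEM, n=3, 8 replica each.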

[15] = tested on: Candida albicans; assay: Antifungal activity against Candida albicans ATCC 26555 at 50 ug/ml after 48 hrs by disc-diffusion method; format: functional; conditions: ATCC 26555, 48 h, read-out: DIZ
[16] = tested on: Aspergillus flavus; assay: Antifungal activity against Aspergillus flavus ATCC 11495 at 50 ug/ml after 48 hrs by disc-diffusion method; format: functional; conditions: ATCC 11495, 48 h, read-out: DIZ
In short: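 Disc diffusion per Bauer et al., following NCCLS conditions, on nutrient agar or Mueller-Hinton agar. Compounds were dissolved in sterile DMSO at 10 mg/mL stock, filtered at 0.2 µm and stored frozen at -15 °C. Test discs carried 10 mg/disc in DMSO, and fluconazole reference was 50 µg/mL. After 48 h incubation at 28 °C, inhibition zone diameter was read in mm.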

SMILES	MIC ([1]; ATCC 14579, 24 h)	MIC ([5]; ATCC 12600, 24 h)	MIC ([6]; ATCC 26555, 24 h)	diameter of the inhibition zone (DIZ) [7]	diameter of the inhibition zone (DIZ) [8]	diameter of the inhibition zone (DIZ) [9]	MIC ([10]; DSM 30083 = JCM 1649, 24 h)	diameter of the inhibition zone (DIZ) [11]	MIC ([12]; ATCC 11495, 24 h)	diameter of the inhibition zone (DIZ) [13]	Activity [14]	IC50 [14]	MIC [6]	diameter of the inhibition zone (DIZ) ([8]; DSM 30083 = JCM 1649)	MIC [1]	MIC ([10]; DSM 30083 = JCM 1649)	MIC [12]	other results
CC1(C)S[C@@H]2[C@H](NC(=O)Cc3ccccc3)C(=O)N2[C@H]1C(=O)O [PENICILLIN G]	32 µg/mL (≈ 95.7 µM)	16 µg/mL (≈ 47.8 µM)	–	–	–	–	–	–	–	–	–	–	–	–	–	–	–	zone of inhibition at 10000 µg/mL [2]: 16 mm; zone of inhibition at 10000 µg/mL [3]: 13 mm; zone of inhibition at 10000 µg/mL [4]: 12 mm
N#Cc1c(N/N=C/c2ccccc2)nc(=S)[nH]c1-c1ccc(F)cc1	16 µg/mL (≈ 45.8 µM)	16 µg/mL (≈ 45.8 µM)	16 µg/mL (≈ 45.8 µM)	19 mm	19 mm	22 mm	16 µg/mL (≈ 45.8 µM)	24 mm	16 µg/mL (≈ 45.8 µM)	19 mm	Dose-dependent effect	13.8 µg/mL (≈ 39.5 µM)	–	–	–	–	–	–
N#Cc1c(-c2ccc(F)cc2)[nH]c(=S)n2c(=O)c(=O)[nH]nc12	–	32 µg/mL (≈ 101 µM)	–	inactive	–	inactive	–	14 mm	16 µg/mL (≈ 50.7 µM)	18 mm	Dose-dependent effect	14.72 µg/mL (≈ 46.7 µM)	inactive	inactive	inactive	inactive	–	–
COc1cc(-c2[nH]c(=S)n3c(=O)[nH]nc3c2C#N)cc(OC)c1OC	–	64 µg/mL (≈ 178 µM)	–	inactive	–	inactive	–	10 mm	–	inactive	Dose-dependent effect	9.34 µg/mL (≈ 26 µM)	inactive	inactive	inactive	inactive	inactive	–
Cc1nnc2c(C#N)c(-c3ccc(F)cc3)[nH]c(=S)n12	–	–	–	inactive	–	inactive	–	inactive	–	inactive	Dose-dependent effect	72.03 µg/mL (≈ 252 µM)	inactive	inactive	inactive	inactive	inactive	MIC [5]: inactive
N#Cc1c(-c2ccc(F)cc2)[nH]c(=S)n2c(=O)[nH]nc12	–	32 µg/mL (≈ 111 µM)	–	inactive	–	inactive	–	12 mm	–	inactive	Dose-dependent effect	19.62 µg/mL (≈ 68.3 µM)	inactive	inactive	inactive	inactive	inactive	–
N#Cc1c(NN)nc(=S)[nH]c1-c1ccc(F)cc1	64 µg/mL (≈ 245 µM)	16 µg/mL (≈ 61.2 µM)	–	inactive	14 mm	12 mm	32 µg/mL (≈ 122 µM)	15 mm	32 µg/mL (≈ 122 µM)	13 mm	Dose-dependent effect	15.24 µg/mL (≈ 58.3 µM)	inactive	–	–	–	–	–
COc1cc(-c2[nH]c(=S)n3c(=O)c(=O)[nH]nc3c2C#N)cc(OC)c1OC	–	32 µg/mL (≈ 82.6 µM)	–	inactive	–	inactive	–	14 mm	16 µg/mL (≈ 41.3 µM)	17 mm	Dose-dependent effect	8.55 µg/mL (≈ 22.1 µM)	inactive	inactive	inactive	inactive	–	–
COc1cc(-c2[nH]c(=S)nc(NN)c2C#N)cc(OC)c1OC	64 µg/mL (≈ 192 µM)	64 µg/mL (≈ 192 µM)	–	inactive	12 mm	10 mm	32 µg/mL (≈ 96 µM)	11 mm	–	inactive	Dose-dependent effect	6.21 µg/mL (≈ 18.6 µM)	inactive	–	–	–	inactive	–
COc1cc(-c2[nH]c(=S)n3c(C)nnc3c2C#N)cc(OC)c1OC	–	–	–	inactive	–	inactive	–	inactive	–	inactive	Dose-dependent effect	31.15 µg/mL (≈ 87.2 µM)	inactive	inactive	inactive	inactive	inactive	MIC [5]: inactive
COc1cc(-c2[nH]c(=S)n3c(=S)[nH]nc3c2C#N)cc(OC)c1OC	64 µg/mL (≈ 170 µM)	–	32 µg/mL (≈ 85.2 µM)	12 mm	10 mm	11 mm	64 µg/mL (≈ 170 µM)	inactive	–	inactive	–	–	–	–	–	–	inactive	MIC [5]: inactive
O=C1O[C@H]([C@@H](O)CO)C(O)=C1O [ASCORBIC ACID]	–	–	–	–	–	–	–	–	–	–	Dose-dependent effect	10 µg/mL (≈ 56.8 µM)	–	–	–	–	–	–
N#Cc1c(-c2ccc(Br)cc2)[nH]c(=S)n2c(=S)[nH]nc12	64 µg/mL (≈ 176 µM)	–	32 µg/mL (≈ 87.9 µM)	12 mm	11 mm	10 mm	64 µg/mL (≈ 176 µM)	inactive	–	inactive	–	–	–	–	–	–	inactive	MIC [5]: inactive
COc1ccc(/C=N/Nc2nc(=S)[nH]c(-c3ccc(F)cc3)c2C#N)cc1	16 µg/mL (≈ 42.2 µM)	16 µg/mL (≈ 42.2 µM)	16 µg/mL (≈ 42.2 µM)	18 mm	19 mm	21 mm	16 µg/mL (≈ 42.2 µM)	23 mm	16 µg/mL (≈ 42.2 µM)	18 mm	Dose-dependent effect	12.68 µg/mL (≈ 33.4 µM)	–	–	–	–	–	–
COc1cc(-c2[nH]c(=S)n3nc(C)nc3c2C#N)cc(OC)c1OC	128 µg/mL (≈ 358 µM)	128 µg/mL (≈ 358 µM)	128 µg/mL (≈ 358 µM)	8 mm	7 mm	6 mm	128 µg/mL (≈ 358 µM)	6 mm	256 µg/mL (≈ 716 µM)	7 mm	–	–	–	–	–	–	–	–
COc1cc(-c2[nH]c(=S)n3nnnc3c2C#N)cc(OC)c1OC	32 µg/mL (≈ 92.9 µM)	16 µg/mL (≈ 46.5 µM)	–	inactive	12 mm	12 mm	32 µg/mL (≈ 92.9 µM)	14 mm	–	inactive	–	–	inactive	–	–	–	inactive	–
OC(Cn1cncn1)(Cn1cncn1)c1ccc(F)cc1F [FLUCONAZOLE]	–	–	16 µg/mL (≈ 52.2 µM)	–	–	–	–	–	16 µg/mL (≈ 52.2 µM)	–	–	–	–	–	–	–	–	zone of inhibition at 50 µg/mL [15]: 20 mm; zone of inhibition at 50 µg/mL [16]: 21 mm
